Results pooled from the literature.
Protocols differ between the studies behind these lines.
Read-out: cell growth or viability

Compound	cell line	technique	time	IC50
CC1=CC(=O)C(C(C)C)=CC1=O	SNB-19	SRB	48 h	56.9 µM
O=C1CS/C(=N\c2ccc(F)cc2O)N1c1nnc(-c2ccc(C(F)(F)F)cc2/N=C2\SCC(=O)N2c2ccc(F)cc2O)s1	WI-38	MTT	–	20.5 µM
Cc1ccc(S(=O)(=O)[O-])cc1.Nc1c([I+]c2ccccc2)c(=O)oc2ccccc12	HaCaT	MTT	48 h	35 µg/mL
CCCn1cnc2ccc(-c3ccc(NC(=O)CNC(C)C)nc3)cc2c1=O	HCC827	CCK-8	72 h	> 10 µM
CC(C)[C@@H]1NC(=O)/C(=C/c2cnc[nH]2)NC1=O	ASPC1	SRB	–	> 15 µM
OCc1ccc(-c2nn(Cc3ccccn3)c3cccnc23)o1	HuCCT-1	ATP luminescence	–	> 46 µM
O=C1CS/C(=N\c2cc(C(F)(F)F)ccc2-c2nnc(N3C(=O)CS/C3=N\c3ccc(-c4ccccc4)cc3)s2)N1c1ccc(-c2ccccc2)cc1	WI-38	MTT	–	94.7 µM
COc1cc(Cn2nc(-c3ccc(CO)o3)c3ccccc32)ccn1	HuCCT-1	ATP luminescence	–	> 46 µM
O=C1CS/C(=N\c2ccccc2O)N1c1nnc(-c2ccc(C(F)(F)F)cc2/N=C2\SCC(=O)N2c2ccccc2O)s1	WI-38	MTT	–	32.3 µM
NCc1ccc(-c2nn(Cc3ccccn3)c3cccnc23)o1	HuCCT-1	ATP luminescence	–	> 46 µM
O=C1CS/C(=N\c2cc(C(F)(F)F)ccc2-c2nnc(N3C(=O)CS/C3=N\c3ccc(F)c(O)c3)s2)N1c1ccc(F)c(O)c1	WI-38	MTT	–	20.3 µM
NCc1ccc(-c2nn(Cc3ccccc3)c3ccccc23)o1	HuCCT-1	ATP luminescence	–	> 46 µM
Cc1ccc(C(=O)Nc2ccc(-c3ccc4ncn(Cc5ccccc5)c(=O)c4c3)cn2)cc1	HCC827	CCK-8	72 h	> 10 µM
Cc1nc(Nc2ncc(C(=O)Nc3c(C)cccc3Cl)s2)cc(N2CC[C@H](O)C2)n1	KARPAS-299	ATP luminescence	72 h	> 10 µM
O=c1[nH]cc(F)c(=O)[nH]1	WI-38	MTT	72 h	42.2 µM
CCCCCC(=O)Nc1ccc(-c2ccc3ncn(CCC)c(=O)c3c2)cn1	HCC827	CCK-8	72 h	0.16 µM
CN1CCC(NC2CCc3[nH]c4c(C(N)=O)ccc(-c5ccccc5Cl)c4c3C2)CC1 (centres unmarked)	HuCCT-1	–	96 h	0.00122 µM
O=C(Nc1ccc(-c2ccc3ncn(Cc4ccccc4)c(=O)c3c2)cn1)C1CCCC1	HCC827	CCK-8	72 h	> 10 µM

Compound	cell line	technique	time	IC50
C=CC(C)(C)c1[nH]cnc1/C=C1/NC(=O)[C@H](C(C)C)NC1=O	ASPC1	SRB	–	> 15 µM
O=C1CS/C(=N\c2cc(C(F)(F)F)ccc2-c2nnc(N3C(=O)CS/C3=N\c3ccc(F)cc3)s2)N1c1ccc(F)cc1	WI-38	MTT	–	19.2 µM
CCCCC(=O)Nc1ccc(-c2ccc3ncn(CCCC)c(=O)c3c2)cn1	HCC827	CCK-8	72 h	0.13 µM
OCc1ccc(-c2nn(Cc3ccccc3)c3ccccc23)o1	HuCCT-1	ATP luminescence	–	> 46 µM
COc1cccc(N=C2SCC(=O)N2c2nnc(-c3ccc(C(F)(F)F)cc3N=C3SCC(=O)N3c3cccc(OC)c3)s2)c1	WI-38	MTT	–	82.1 µM
COc1cccc2c1C(=O)c1c(O)c3c(c(O)c1C2=O)C[C@@](O)(C(=O)CO)C[C@@H]3O[C@H]1C[C@H](N)[C@H](O)[C@H](C)O1	ASPC1	SRB	–	5.91 µM
CC(C)C(=O)Nc1ccc([N+](=O)[O-])c(C(F)(F)F)c1	HaCaT	MTS	48 h	> 100 µM
Cc1ccc(NC(=O)Nc2ccc(-c3ccc4ncn(Cc5ccccc5)c(=O)c4c3)cn2)cc1	HCC827	CCK-8	72 h	> 10 µM
CC1(P2(=O)CCCCC2)C=CCC=C1	HaCaT	MTT	72 h	> 100 µM
COc1ncccc1Cn1nc(-c2ccc(CO)o2)c2ccccc21	HuCCT-1	ATP luminescence	–	> 46 µM
CCCCn1cnc2ccc(-c3ccc(NC(=O)Nc4ccc(C)cc4)nc3)cc2c1=O	HCC827	CCK-8	72 h	9.15 µM
O=C1CS/C(=N\c2cc(C(F)(F)F)ccc2-c2nnc(N3C(=O)CS/C3=N\c3ccc(Cl)cc3)s2)N1c1ccc(Cl)cc1	WI-38	MTT	–	49.2 µM
CCCCn1cnc2ccc(-c3ccc(NC(=O)C4CCC4)nc3)cc2c1=O	HCC827	CCK-8	72 h	6.31 µM
OCc1ccc(-c2nn(Cc3ccccn3)c3ccccc23)o1	HuCCT-1	ATP luminescence	–	> 46 µM
COc1cccc2c1C(=O)c1c(O)c3c(c(O)c1C2=O)C[C@@](O)(C(=O)CO)C[C@@H]3O[C@H]1C[C@H](N)[C@H](O)[C@H](C)O1	HaCaT	MTT	72 h	0.3 µM
COc1ccccc1Cn1nc(-c2ccc(CO)o2)c2ccccc21	HuCCT-1	ATP luminescence	–	> 46 µM
CC1(P2(=O)CCCCC2)CCCCC1	HaCaT	MTT	72 h	> 100 µM
